In publication PMC3449281 (Chemistry & biology, 2012):
Entries after “also recorded” stand apart in the source; their conditions may differ.

Tests used:
[1] = target: purified firefly luciferase (FLuc) (Photinus pyralis, UniProt P08659); experiment: Mode of inhibition; type: biochemical; conditions: IC50 shift with 1 mM D-LH2, 1 mM ATP or high CoASH
How it was run: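 Purified P. pyralis FLuc was run in the standard luciferase assay (10 μM ATP and D-LH2, the KM levels). Test compounds were given as 12-point titrations, 57.5 μM to 0.3 nM final. One substrate was kept at KM and the other saturating (1 mM ATP or 1 mM D-luciferin), or 500 μM CoASH was added. Fold shift = IC50 at high substrate / IC50 at KM. There were three separate tests, each in duplicate.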

[2] = tested on: miR-21 FLuc assay; experiment: miR-21 FLuc cell-based reporter gene assay; conditions: 48-hour incubation with compound
How it was run: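 The cell-based reporter expresses wild-type FLuc and was optimized to detect increases in FLuc signal. Cells were exposed to test compound for 48 h. Unlike the read-through assay, there was no wash step before the detection reagent was added. Concentration–response curves were recorded.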

[3] = target: T1, purified RLuc (Renilla reniformis, UniProt P27652); conditions: highest concentration tested = 57.5 μM
T1 sequence (P27652 1-311): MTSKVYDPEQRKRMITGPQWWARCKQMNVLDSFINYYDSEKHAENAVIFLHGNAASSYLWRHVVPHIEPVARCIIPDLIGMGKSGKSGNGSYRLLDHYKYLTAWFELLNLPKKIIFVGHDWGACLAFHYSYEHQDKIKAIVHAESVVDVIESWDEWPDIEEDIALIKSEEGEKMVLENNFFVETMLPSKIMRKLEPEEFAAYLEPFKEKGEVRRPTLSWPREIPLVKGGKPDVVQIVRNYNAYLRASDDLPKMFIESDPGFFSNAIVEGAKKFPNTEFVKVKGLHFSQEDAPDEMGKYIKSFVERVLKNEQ

Sequence of purified firefly luciferase (FLuc) (P08659 whole entry): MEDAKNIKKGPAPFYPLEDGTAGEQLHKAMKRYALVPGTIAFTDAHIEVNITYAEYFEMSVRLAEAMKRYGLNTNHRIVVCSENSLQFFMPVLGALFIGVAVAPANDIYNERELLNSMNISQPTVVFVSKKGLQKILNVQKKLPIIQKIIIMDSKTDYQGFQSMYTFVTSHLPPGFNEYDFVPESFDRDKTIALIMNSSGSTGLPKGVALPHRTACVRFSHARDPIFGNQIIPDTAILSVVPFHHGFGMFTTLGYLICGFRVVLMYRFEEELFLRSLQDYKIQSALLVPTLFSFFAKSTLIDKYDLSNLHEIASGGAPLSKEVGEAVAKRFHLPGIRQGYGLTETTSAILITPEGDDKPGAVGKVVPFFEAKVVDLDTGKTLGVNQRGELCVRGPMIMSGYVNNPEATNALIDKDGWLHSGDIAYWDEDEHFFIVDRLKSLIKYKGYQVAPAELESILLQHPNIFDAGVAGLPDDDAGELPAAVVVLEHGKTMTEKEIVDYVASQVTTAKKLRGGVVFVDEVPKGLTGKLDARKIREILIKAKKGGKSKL

| Structure (SMILES) | Mode of inhibition (substrate competition) [1] | Activity in RLuc assay [3] | other results |
| --- | --- | --- | --- |
| Cn1c(NN=Cc2cc3ccccc3nc2Cl)nc2ccccc21 [CID:4216593] | competitive with both D-LH2 and ATP; also recorded: significantly reduced by either ATP or D-LH2 | – | – |
| COc1ccc(-c2nc3ccccc3s2)cc1O [CID: 976322] | ATP was found to enhance inhibitor binding | – | – |
| CC(C)(C)C(=O)Nc1ccc(-c2nc3ccccc3s2)cc1 [CID: 16015828] | – | – | Effect on FLuc signal in cell-based miR-21 assay [2]: strong activation |
| CC(=NNC(=O)c1ccccc1NC(=O)c1ccc(Cl)cc1)c1ccncc1 [CID: 16193026] | only ATP | – | – |
| O=C(Nc1ccccc1C(=O)O)c1cccc(S(=O)(=O)Nc2ccc(Br)cc2)c1 [compound 1087370] | – | RLuc-active | – |
| O=C(Nc1ccccc1C(=O)O)c1cc(S(=O)(=O)Nc2cccc(F)c2)ccc1Cl [compound 1105141] | – | RLuc-active | – |
